Source: ChEMBL document CHEMBL3244326, “Synthesis and antiviral activity of certain thiazole C-nucleosides” (J Med Chem, 1977)
Active and inactive are the calls of the source. The rule behind the calls is not given here.

Legend:
Ehrlich [1] = experiment: Inhibition of purine nucleotide biosynthesis in mouse Ehrlich ascites tumor cells assessed as inhibition of [14C]hypoxanthine into adenine nucleotides at 1 mM after 60 mins incubation; format: functional; details: 1 h
In short: (§1)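 Ehrlich ascites tumor cell suspensions preincubated at 37 °C for 20 min with or without 1 mM compound. [14C]Hypoxanthine (55 µCi/µmol) then added to a final 0.1 mM, followed by 60 min more incubation. Adenine (AMP+ADP+ATP) and guanine (GMP+GDP+GTP) nucleotides separated by TLC on PEI-cellulose; % inhibition of label incorporation.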

Ehrlich [2] = experiment: Inhibition of purine nucleotide biosynthesis in mouse Ehrlich ascites tumor cells assessed as inhibition of [14C]hypoxanthine into guanine nucleotides at 1 mM after 60 mins incubation; format: functional; details: 1 h; in short: as §1
Human alphaherpesvirus 1 = experiment: Antiviral activity against type 1 herpes simplex virus type 1 infected in human KB cells assessed as reduction in cytopathic effect after 72 hrs incubation; format: functional, organism-based
In short: (§2)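 Human nasopharyngeal carcinoma (KB) cells infected with virus and tested at compound concentrations of 1000 to 1 ug/ml. After 72 h incubation at 37 °C, inhibition of viral cytopathic effect was scored by observation and expressed as a virus rating (VR). Values are the average of one to five tests.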

KB = experiment: Antiviral activity against type 13 rhinovirus infected in human KB cells assessed as reduction in cytopathic effect after 72 hrs incubation; format: functional, cell-based; details: Human rhinovirus A13; in short: as §2
Human respirovirus 1 [3] = experiment: Antiviral activity against type 1 parainfluenza virus infected in mouse assessed as mouse survival at 38.8 mg/kg, po thrice a day for 8 days after 1 hr viral infection; format: functional, organism-based; design: dose 38.8 mg/kg
In short: (§3)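 Sendai (type 1 parainfluenza) virus given intranasally to female mice (18-20 g). Oral dosing three times daily for 8 days, beginning 1 h post-inoculation; 10 infected mice per dose, with a carboxymethylcellulose placebo group. Survivors/total counted, with p values for the survivor increase.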

Human respirovirus 1 [4] = experiment: Antiviral activity against type 1 parainfluenza virus infected in mouse assessed as mouse survival at 155 mg/kg, po thrice a day for 8 days after 1 hr viral infection; format: functional, organism-based; design: dose 155 mg/kg; in short: as §3
Human respirovirus 1 [5] = experiment: Antiviral activity against type 1 parainfluenza virus infected in mouse assessed as mouse survival at 77.5 mg/kg, po thrice a day for 8 days after 1 hr viral infection; format: functional, organism-based; design: dose 77.5 mg/kg; in short: as §3
Mus musculus [6] = experiment: Toxicity in mouse assessed as survival at 155 mg/kg, po; format: organism-based; design: dose 155 mg/kg, route oral; details: in vivo
In short: (§4)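 Uninfected toxicity-control mice, 5 per dose, received compound by the oral route alongside the infected groups. Survivors/total recorded, and weight gain was observed.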

Mus musculus [7] = experiment: Toxicity in mouse assessed as survival at 77.5 mg/kg, po; format: organism-based; design: dose 77.5 mg/kg, route oral; details: in vivo; in short: as §4
Human respirovirus 1 [8] = experiment: Antiviral activity against type 1 parainfluenza virus infected in mouse assessed as mouse mean death day at 155 mg/kg, po thrice a day for 8 days after 1 hr viral infection (reference value: 8.9 days); format: functional
Human respirovirus 1 [9] = experiment: Antiviral activity against type 1 parainfluenza virus infected in mouse assessed as mouse mean death day at 77.5 mg/kg, po thrice a day for 8 days after 1 hr viral infection (reference value: 8.9 days); format: functional
Human respirovirus 1 [10] = experiment: Antiviral activity against type 1 parainfluenza virus infected in mouse assessed as mouse mean death day at 38.8 mg/kg, po thrice a day for 8 days after 1 hr viral infection (reference value: 8.9 days); format: functional
Mus musculus [11] = experiment: Toxicity in mouse assessed as survival at 99 mg/kg, po; format: organism-based; design: dose 99 mg/kg, route oral; details: in vivo; in short: as §4
Human respirovirus 1 [12] = experiment: Antiviral activity against type 1 parainfluenza virus infected in mouse assessed as mouse mean death day at 99 mg/kg, po thrice a day for 8 days after 1 hr viral infection (reference value: 8.9 days); format: functional
Human respirovirus 1 [13] = experiment: Antiviral activity against type 1 parainfluenza virus infected in mouse assessed as mouse mean death day at 49.5 mg/kg, po thrice a day for 8 days after 1 hr viral infection (reference value: 8.9 days); format: functional
Human respirovirus 1 [14] = experiment: Antiviral activity against type 1 parainfluenza virus infected in mouse assessed as mouse survival at 104 mg/kg, po thrice a day for 8 days after 1 hr viral infection; format: functional, organism-based; design: dose 104 mg/kg; in short: as §3
Mus musculus [15] = experiment: Toxicity in mouse assessed as survival at 104 mg/kg, po; format: organism-based; design: dose 104 mg/kg, route oral; details: in vivo; in short: as §4
Human respirovirus 1 [16] = experiment: Antiviral activity against type 1 parainfluenza virus infected in mouse assessed as mouse mean death day at 104 mg/kg, po thrice a day for 8 days after 1 hr viral infection (reference value: 8.9 days); format: functional
Human respirovirus 1 [17] = experiment: Antiviral activity against type 1 parainfluenza virus infected in mouse assessed as mouse mean death day at 52 mg/kg, po thrice a day for 8 days after 1 hr viral infection (reference value: 8.9 days); format: functional
Human respirovirus 1 [18] = experiment: Antiviral activity against type 1 parainfluenza virus infected in mouse assessed as mouse mean death day at 26 mg/kg, po thrice a day for 8 days after 1 hr viral infection (reference value: 8.9 days); format: functional

Structure (SMILES)	inhibition at 1000 µM (Ehrlich [1])	inhibition at 1000 µM (Ehrlich [2])	Activity (Human alphaherpesvirus 1)	Activity (KB)	also measured
NC(=O)c1csc(-c2ccc(CO)o2)n1	0%	0%	inactive	inactive	–
CC(=O)OC[C@H]1O[C@@H](c2nc(C(N)=O)cs2)[C@H](OC(C)=O)[C@@H]1OC(C)=O	0%	42%	Active	inactive	Survival (Human respirovirus 1 [3]): Active; Survival (Human respirovirus 1 [4]): Active; Survival (Human respirovirus 1 [5]): Active; Activity (Mus musculus [6]): Non-toxic; Activity (Mus musculus [7]): Non-toxic; Time (Human respirovirus 1 [8]): 8.6 days; Time (Human respirovirus 1 [9]): 11.9 days; Time (Human respirovirus 1 [10]): 11 days
NC(=O)c1ncn([C@@H]2O[C@H](CO)[C@@H](O)[C@H]2O)n1 [RIBAVIRIN]	–	–	–	–	Activity (Mus musculus [11]): Non-toxic; Time (Human respirovirus 1 [12]): 10 days; Time (Human respirovirus 1 [13]): 12 days
NC(=O)c1cnc([C@@H]2O[C@H](CO)[C@@H](O)[C@H]2O)s1	1%	6.8%	inactive	inactive	–
NC(=S)c1csc([C@@H]2O[C@H](CO)[C@@H](O)[C@H]2O)n1	0%	12%	inactive	inactive	–
NC(=O)c1csc([C@@H]2O[C@H](CO)[C@@H](O)[C@H]2O)n1 [TIAZOFURIN]	0%	69%	Active	Active	Survival (Human respirovirus 1 [14]): Active; Activity (Mus musculus [15]): Non-toxic; Time (Human respirovirus 1 [16]): 12.3 days; Time (Human respirovirus 1 [17]): 11 days; Time (Human respirovirus 1 [18]): 10.9 days
C[C@H]1O[C@@H](c2nc(C(N)=O)cs2)[C@H](O)[C@@H]1O	0%	0%	inactive	inactive	–
